Reference: ChEMBL document CHEMBL1154802, “Antiestrogenic constituents of the Thai medicinal plants Capparis flavicans and Vitex glabrata” (2009)
The source made the active and inactive calls. No cut-off for these calls is given here.

Legend:
MCF7 [1] = assay: Stimulation of human MCF7 cell proliferation up to 100 uM after 96 hrs by alamar blue assay relative to estradiol; type: functional, cell-based
Method in brief: (§1)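 Compounds were given alone at 0.1, 1, 10 and 100 µM, and stimulation of proliferation was compared with estradiol at 1–100 pM. Cell proliferation assay as in an earlier report.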

T47D [2] = assay: Stimulation of human T47D cell proliferation up to 100 uM after 96 hrs by alamar blue assay relative to estradiol; type: functional, cell-based; method in brief: as §1
MCF7 [3] = assay: Antiestrogenic activity in human MCF7 cells assessed as drug level causing inhibition of 100 pM E2-enhanced cell proliferation to level equivalent to 50 pM E2 after 96 hrs by alamar blue assay; type: functional
Method in brief: (§2)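 Cells seeded at 1 × 10^4 per well in phenol red-free RPMI with 5% DCC-treated FBS. E2 was added from a 20 nM solution to give 100 pM and preincubated 1 h at 37 °C, 5% CO2. Compounds were then added at 0.1, 1, 10 and 100 µM for 96 h, with serially diluted tamoxifen as positive control. Antagonism was judged from cell populations. iEqE values were obtained by linear regression over four concentrations.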

MCF7 [4] = assay: Antiestrogenic activity in human MCF7 cells assessed as drug level causing inhibition of 100 pM E2-enhanced cell proliferation to level equivalent to 10 pM E2 after 96 hrs by alamar blue assay; type: functional; method in brief: as §2
MCF7 [5] = assay: Antiestrogenic activity in human MCF7 cells assessed as drug level causing inhibition of 100 pM E2-enhanced cell proliferation to level equivalent to 1 pM E2 after 96 hrs by alamar blue assay; type: functional; method in brief: as §2
T47D [6] = assay: Antiestrogenic activity in human T47D cells assessed as drug level causing inhibition of 100 pM E2-enhanced cell proliferation to level equivalent to 50 pM E2 after 96 hrs by alamar blue assay; type: functional; method in brief: as §2
T47D [7] = assay: Antiestrogenic activity in human T47D cells assessed as drug level causing inhibition of 100 pM E2-enhanced cell proliferation to level equivalent to 10 pM E2 after 96 hrs by alamar blue assay; type: functional; method in brief: as §2
T47D [8] = assay: Antiestrogenic activity in human T47D cells assessed as drug level causing inhibition of 100 pM E2-enhanced cell proliferation to level equivalent to 1 pM E2 after 96 hrs by alamar blue assay; type: functional; method in brief: as §2
T47D [9] = assay: Antiestrogenic activity in human T47D cells assessed as inhibition of E2-enhanced cell proliferation at 0.1 to 100 uM after 96 hrs by alamar blue assay; type: functional; method in brief: as §2
MCF7 [10] = assay: Antiestrogenic activity in human MCF7 cells assessed as inhibition of E2-enhanced cell proliferation at 0.1 to 100 uM after 96 hrs by alamar blue assay; type: functional; method in brief: as §2

Structure (SMILES) | Activity (MCF7 [1]) | Activity (T47D [2]) | Activity (MCF7 [3]) [µM] | Activity (MCF7 [4]) [µM] | Activity (MCF7 [5]) [µM] | Activity (T47D [6]) [µM] | Activity (T47D [7]) [µM] | Activity (T47D [8]) [µM] | inhibition (INH) (T47D [9]) [%] | inhibition (INH) (MCF7 [10]) [%]
COc1cc([C@H]2Oc3c(OC)cc(/C=C/CO)cc3[C@@H]2CO)ccc1O[C@@H]1O[C@H](CO)[C@@H](O)[C@H](O)[C@H]1O | inactive | inactive | 0.3 | >100 | >100 | <0.1 | 63 | >100 | – | –
OC[C@H]1O[C@@H](Oc2cc([C@H]3OC[C@]4(O)[C@@H](c5ccc6c(c5)OCO6)OC[C@]34O)ccc2O)[C@H](O)[C@@H](O)[C@@H]1O [KHAINAOSIDE A] | inactive | inactive | <0.1 | <0.1 | <0.1 | <0.1 | <0.1 | 3 | – | –
COc1cc(O[C@@H]2O[C@H](CO)[C@@H](O)[C@H](O)[C@H]2O)ccc1O [TACHIOSIDE] | inactive | inactive | <0.1 | 0.2 | >100 | <0.1 | 10 | >100 | – | –
COc1cc(/C=C/CO)ccc1O[C@@H]1O[C@H](COC(=O)/C=C/c2ccc(O)c(O)c2)[C@@H](O)[C@H](O)[C@H]1O [KHAINAOSIDE C] | inactive | inactive | 4 | 4 | 5 | <0.1 | <0.1 | >100 | >90 | –
Nc1ncnc2c1ncn2[C@@H]1O[C@H](CO)[C@@H](O)[C@H]1O [ADENOSINE] | inactive | inactive | <0.1 | <0.1 | >100 | 2 | 69 | >100 | – | >90
COc1cc([C@H]2OC[C@H]3[C@@H]2CO[C@@H]3c2cc(OC)c(O)c(OC)c2)cc(OC)c1O [SYRINGARESINOL] | inactive | inactive | 2 | 4 | 5 | <0.1 | 1 | 7 | – | –
COc1cc(O)cc(OC)c1O[C@@H]1O[C@H](CO)[C@@H](O)[C@H](O)[C@H]1O [LEONURISIDE] | inactive | inactive | <0.1 | <0.1 | >100 | 0.4 | 39 | >100 | – | –
COc1cc([C@H]2OC[C@H]3[C@@H]2CO[C@@H]3c2cc(OC)c(O)c(OC)c2)ccc1O[C@@H]1O[C@H](CO)[C@@H](O)[C@H](O)[C@H]1O [ISOEUCOMMIN A] | inactive | inactive | <0.1 | <0.1 | <0.1 | <0.1 | <0.1 | >100 | >90 | –
COc1cc([C@H]2OC[C@H]3[C@@H]2CO[C@@H]3c2cc(OC)c(O[C@@H]3O[C@H](CO)[C@@H](O)[C@H](O)[C@H]3O)c(OC)c2)ccc1O | inactive | inactive | <0.1 | <0.1 | >100 | <0.1 | 2 | >100 | – | >90
COc1cc(C[C@H](CO)[C@@H](CO[C@@H]2O[C@H](CO)[C@@H](O)[C@H](O)[C@H]2O)Cc2cc(OC)c(O)c(OC)c2)cc(OC)c1O | inactive | inactive | <0.1 | 0.8 | 93 | 0.6 | >100 | >100 | – | –
COc1cc([C@H]2OC[C@H]3[C@@H]2CO[C@@H]3c2ccc(O[C@@H]3O[C@H](CO)[C@@H](O)[C@H](O)[C@H]3O)c(OC)c2)ccc1O | inactive | inactive | <0.1 | <0.1 | <0.1 | <0.1 | <0.1 | >100 | >90 | –
CC/C(=C(\c1ccccc1)c1ccc(OCCN(C)C)cc1)c1ccccc1 [TAMOXIFEN] | – | – | 0.1 | 0.2 | 0.4 | 0.1 | 0.7 | 9 | – | –
OC/C=C/c1ccc2c(c1)O[C@H](c1ccc(O)c(O)c1)[C@@H](CO)O2 [ISOAMERICANOL A] | inactive | inactive | <0.1 | 6 | >100 | <0.1 | 9 | >100 | – | –
CCCc1ccc(O[C@@H]2O[C@H](CO)[C@@H](O)[C@H](O)[C@H]2O)c(OC)c1 | inactive | inactive | <0.1 | <0.1 | 0.4 | <0.1 | >100 | >100 | >50 | –
C[C@@H](/C=C/[C@]1(O)[C@]2(C)CO[C@@]1(C)CC(=O)C2)O[C@@H]1O[C@H](CO)[C@@H](O)[C@H](O)[C@H]1O [SPIONOSIDE B] | inactive | inactive | <0.1 | <0.1 | 15 | 0.2 | 61 | >100 | – | –
Oc1ccc([C@H]2OC[C@H]3[C@@H]2CO[C@@H]3c2ccc(O)c(O)c2)cc1O | inactive | inactive | 0.2 | 31 | 94 | 0.2 | 26 | 73 | – | –
COc1cc([C@H]2OC[C@H]3[C@@H]2CO[C@@H]3c2cc(OC)c(O[C@@H]3O[C@H](CO)[C@@H](O)[C@H](O)[C@H]3O)c(OC)c2)cc(OC)c1O | inactive | inactive | <0.1 | <0.1 | <0.1 | <0.1 | 19 | >100 | – | –
COc1cc(O)ccc1O[C@@H]1O[C@H](CO[C@@H]2OC[C@@H](O)[C@H](O)[C@H]2O)[C@@H](O)[C@H](O)[C@H]1O [CAPPAROSIDE A] | inactive | inactive | <0.1 | 0.3 | >100 | <0.1 | >100 | >100 | >50 | –
COc1cc([C@H](O[C@@H]2O[C@H](CO)[C@@H](O)[C@H](O)[C@H]2O)[C@@H](CO)Oc2c(OC)cc(/C=C/CO)cc2OC)ccc1O | inactive | inactive | <0.1 | 6 | >100 | <0.1 | >100 | >100 | >50 | –
COc1cc(O[C@@H]2O[C@H](CO)[C@@H](O)[C@H](O)[C@H]2O)cc(OC)c1O [KOABURASIDE] | inactive | inactive | <0.1 | <0.1 | >100 | 2 | 37 | 70 | – | >90
O=c1cc(-c2ccc(O)cc2)oc2cc(O[C@@H]3O[C@H](CO)[C@@H](O)[C@H](O)[C@H]3O)cc(O)c12 [APIGETRIN] | inactive | inactive | <0.1 | <0.1 | >100 | <0.1 | <0.1 | 2 | – | >90
OC[C@@H]1Oc2ccc([C@H]3OC[C@H]4[C@@H]3CO[C@@H]4c3ccc(O)c(O)c3)cc2O[C@H]1c1ccc(O)c(O)c1 [PRINCEPIN] | inactive | inactive | 0.3 | 4 | 7 | 0.4 | 1 | 6 | – | –
